Screens (PubChem)
ERAP1 inh: inhibitors of human ERAP1 aminopeptidase; recombinant ERAP1, Leu-AMC fluorescence, 60 min; inhibition, % at 10.7 µM; 340,000 tested, 0.15% active; AID 652197;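 active = mean replicate inhibition of at least 30%, or all replicates individually reaching that 30% level; inactive = mean below 30% and not every replicate reaching it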;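 note: 0% = neutral control wells and 100% = L-leucinethiol positive control wells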
CAL PDZ FP-1: inhibitors of human CAL PDZ peptide binding | Q9HD26 | purified CAL PDZ, TMR-peptide fluorescence polarization, 1 h | inhibition, % at 20 µM | 330,000 tested, 0.02% active;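 active = highest replicate inhibition of at least 40%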;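 note: plate controls were DMSO neutral control wells for no effect and unlabeled competitor peptide control wells for full effect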
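Material – purified CerCALP PDZ construct · Detection – FP readout, S and P plane fluorescence · Measure – percent inhibition from loss of millipolarization · Controls – unlabelled peptide for full inhibition, DMSO wells as neutral · Probe or stimulus – TMR-labelled reporter peptide T*-PRC34 bound in PDZ groove · Times – 1 h at RT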
SIRT5 block: inhibitors of human sirtuin-5 desuccinylase | Q9NXA8 | Purified SirT5, succinyl-peptide AMC, trypsin-coupled fluorescence | inhibition, % at 15 µM | 330,000 tested, 1.1% active; in the data active = inhibition above about 15%; inconclusive = no clear call, values can overlap the other calls
Target sequence (Q9NXA8 whole entry, looked up): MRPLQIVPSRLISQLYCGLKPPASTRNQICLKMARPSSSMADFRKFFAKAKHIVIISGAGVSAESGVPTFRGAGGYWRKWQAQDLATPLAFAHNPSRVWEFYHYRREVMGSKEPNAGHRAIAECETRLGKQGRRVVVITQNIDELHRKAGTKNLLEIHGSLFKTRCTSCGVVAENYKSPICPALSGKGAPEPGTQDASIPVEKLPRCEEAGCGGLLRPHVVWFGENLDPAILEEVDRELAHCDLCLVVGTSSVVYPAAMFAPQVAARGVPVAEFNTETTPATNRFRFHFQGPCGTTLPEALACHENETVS
S100A4 inh HTS: inhibitors of human S100A4 binding to myosin IIA peptide; P26447; S100A4/TAMRA-MyoIIA peptide fluorescence polarization; inhibition, % at 10.7 µM; 360,000 tested, 0.14% active;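 active = mean inhibition of at least 70% across replicates, with every replicate also reaching that level; inconclusive = mean inhibition reaches 70% but some replicates fall short; inactive = mean inhibition below 70%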
Target sequence (P26447 whole entry, looked up): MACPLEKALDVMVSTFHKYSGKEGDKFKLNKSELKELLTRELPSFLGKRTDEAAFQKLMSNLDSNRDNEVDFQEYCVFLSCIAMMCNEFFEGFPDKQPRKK
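Test system – S100A4 monomer (human) · Compound – single-point compound testing · Schedule – 5 min incubation before reading · Probe or stimulus – TAMRA-labelled myosin IIA heavy-chain peptide probe, 5 nM · Benchmarks – neutral control DMSO, positive control TFP · Medium – Calcium-containing HEPES buffer, pH 7.2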
CAL PDZ FP-2: CAL PDZ (human) peptide binding inhibition; Q9HD26; 300,000 tested, 0.92% active; inhibition, % at 24.9 µM; purified CAL PDZ, TMR-peptide fluorescence polarization, 1 h; AID 602252;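 active = mean inhibition of at least 30% with at least half of replicates also reaching 30%; inconclusive = no clear call, values can overlap the other calls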;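 note: 0% = DMSO neutral control and 100% = excess unlabeled competitor peptide PRC23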
DENV2 CPE rescue: DENV2-induced cell death inhibition; DENV2-infected cells, cytopathic effect rescue, plate reader; CPE inhibition, % at 9.99 µM; 350,000 tested, 1.7% active; AID 651640; in the data active = CPE inhibition above about 20%, passing the limit was not always enough; inconclusive = no clear call, values can overlap the other calls; tested in BHK-21 cells;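 note: 0% = median of neutral control wells and 100% = median of positive control wells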
Numbers without * were called inactive; ? = inconclusive; / = no result given; ! = repeats disagree. The list is not random: actives were taken first. Their share in the collection is about 2.9%.

SMILES	ERAP1 inh	CAL PDZ FP-1	SIRT5 block	S100A4 inh HTS	CAL PDZ FP-2	DENV2 CPE rescue
O=C(Nc1ccc(Br)cn1)c1ccc(COc2c(F)c(F)cc(F)c2F)o1	-3	0	5	-1	35*	-11
O=C1NC(=O)/C(=C/c2ccc(-c3cc(C(=O)O)ccc3Cl)o2)S1	-36	-4	26*	-2	-9	-1
COc1ccc(-c2csc3nc[nH]c(=O)c23)cc1	-1	-1	23*	18	-3	1
O=[N+]([O-])c1ccc(NN=Cc2ccccc2O)nc1	1	0	/	-10	42*	19
CN1C(=O)c2cc(NC(=O)Nc3cccc(Cl)c3)ccc2OC[C@H]2O[C@H](CC(=O)NCCc3ccncc3)CC[C@@H]21	0	/	-2	1	/	-5
CC1(C(=O)NS(=O)(=O)c2ccccc2)CCN1C(=O)Cc1cccs1 (centres undefined)	-1	/	2	-1	/	?
O=c1cc(N/N=C/c2ccccc2)[nH]c(=O)[nH]1	/	-2	1	-2	-1	-6
O=C(O)C[C@H]1CC[C@H]2[C@@H](COC[C@H](O)CN2S(=O)(=O)c2ccc(F)cc2)O1	0	/	-3	2	/	6
O=C(N[C@@H]1CC[C@@H](CCNC(=O)C2CCCC2)O[C@@H]1CO)c1ccncc1	0	/	-5	-5	/	-1
C[C@H]1CN([C@@H](C)CO)S(=O)(=O)c2ccc(-c3ccc(F)cc3)cc2O[C@@H]1CN(C)C	2	/	-4	3	/	19
COc1ccccc1S(=O)(=O)N[C@H]1C=C[C@@H](CC(=O)NCc2cccc(F)c2)O[C@H]1CO	1	/	0	3	/	23*
Cc1ccccc1CNC(=O)c1ccccc1NS(C)(=O)=O	-9	0	27*	-8	5	4
C[C@@H]1CCCCO[C@H](CN(C)C(=O)Nc2ccc(F)cc2)[C@@H](C)CN([C@H](C)CO)C(=O)c2cc(NC(=O)Nc3ccc(F)cc3)ccc2O1	4	/	27*	-9	/	5
CCC(=O)N1CCC2(CC1)CN(C(=O)c1cnccn1)[C@H](CO)c1c2c2ccc(OC)cc2n1C	-1	/	2	0	/	1
CC(C)(C)n1nnnc1C(c1cccnc1)N1CCOCC1 (centres undefined)	4	0	20*	1	-2	-2
C=CCN1C(=O)[C@]2(O[C@H](CCO)[C@@H]([Si](C)(C)c3ccc(OC)cc3)[C@@H]2C)c2cc(I)ccc21	1	/	13	9	/	0
CO[C@@H]1CN(C)C(=O)c2ccc(NC(=O)C3CCOCC3)cc2OC[C@@H](C)N(C(=O)c2ccccc2)C[C@@H]1C	/	/	-1	6	/	?
O=C(Cc1ccncc1)NCC[C@@H]1CC[C@@H](NC(=O)C2CCCCC2)[C@@H](CO)O1	-1	/	2	-12	/	-4
COc1cc(OC)c(N(C)S(=O)(=O)c2cccc(C(=O)OCC(=O)N3CCOCC3)c2)cc1Cl	1	7	-4	-13	32*	-6
C[C@@H]1CN([C@H](C)CO)C(=O)c2cc(NC(=O)CCCN(C)C)ccc2O[C@H]1CN(C)S(C)(=O)=O	1	/	3	-3	/	2
O=C(N/N=C/c1cc([N+](=O)[O-])ccc1O)NC12CC3CC(CC(C3)C1)C2	1	0	-7	1	-1	-4
O=C(c1ccccc1F)N1C[C@H]2[C@@H](c3ccccc31)[C@@H](CO)N2C(=O)C1CCCC1	-1	/	2	-2	/	2
COc1cccc(S(=O)(=O)N(C)C[C@@H]2Oc3ncc(C#CCN(C)C)cc3C(=O)N([C@@H](C)CO)C[C@H]2C)c1	-1	/	-6	-2	/	-6
O=C(C[C@@H]1CC[C@H]2[C@@H](COC[C@@H](O)CN2Cc2cccc(-c3ccncc3)c2)O1)N1CCCCC1	-2	/	-2	8	/	29*
Cn1cnnc1SCC(=O)c1cc2ccccc2o1	2	-2	0	6	1	-1
SMILES	ERAP1 inh	CAL PDZ FP-1	SIRT5 block	S100A4 inh HTS	CAL PDZ FP-2	DENV2 CPE rescue
O=S(=O)(c1ccccc1)N1CCCCN2[C@@H](CO)[C@H](c3ccc(C#Cc4ccccc4)cc3)[C@@H]2C1	4	/	4	5	/	22*
C[C@H]1CCCCO[C@H](CN(C)Cc2ccc(C(F)(F)F)cc2)[C@@H](C)CN([C@@H](C)CO)C(=O)c2cc(NS(=O)(=O)c3ccc(Cl)cc3)ccc2O1	0	/	19*	-3	/	-1
CSc1nsc(SCC(=O)NCc2ccc(C)cc2)n1	1	/	0	-3	71*	-9
C[C@H]1CN([C@@H](C)CO)S(=O)(=O)c2ccc(-c3ccccc3F)cc2O[C@@H]1CN(C)C	-5	/	-4	1	/	4
Cc1ccccc1S(=O)(=O)N1CCCCN2[C@@H](CO)[C@H](c3ccc(-c4ccccc4)cc3)[C@@H]2C1	1	/	5	-11	/	8
CCCNC(=O)N1C[C@@H](O)COC[C@@H]2O[C@H](CC(=O)N3CCC(Cc4ccccc4)CC3)CC[C@H]21	-2	/	23*	-2	/	0
C[C@H](CO)N1C[C@H](C)[C@H](CN(C)S(=O)(=O)c2cccs2)OCCCC[C@H](C)Oc2ccc(NS(=O)(=O)c3cn(C)cn3)cc2C1=O	2	/	-4	-2	/	20
C#CCN1C=C(C(=O)OCC)C(C)N(Cc2ccccc2I)S1(=O)=O (centres undefined)	10	0	-5	0	-1	74*
C[C@@H]1CN([C@@H](C)CO)S(=O)(=O)c2ccc(/C=C/c3ccccc3)cc2O[C@@H]1CN(C)C(=O)c1ccc2c(c1)OCO2	-1	/	24*	1	/	-3
COCC(=O)Nc1ccc2c(c1)OC[C@H](C)N(Cc1cccc(F)c1)C[C@@H](C)[C@H](OC)CN(C)C2=O	-5	/	-1	-4	/	-9
COC(=O)[C@]1(Cc2ccccc2)N[C@H](CN(C)C(=O)Nc2ccccc2)[C@@H]2C(=O)N(Cc3ccccc3)C(=O)[C@@H]21	/	-6	-1	4	1	-1
COCC(=O)Nc1ccc2c(c1)C(=O)N(C)C[C@@H](OC)[C@@H](C)CN(C(=O)c1ccccn1)[C@H](C)CO2	1	/	5	1	/	23*
